ChEMBL document CHEMBL5036380, “New Highly Potent NLRP3 Inhibitors: Furanochalcone Velutone F Analogues” (ACS Med Chem Lett, 2022)
Active and inactive are the calls of the source. No cut-off for these calls is given here.

Assays:
[1] = target: NACHT, LRR and PYD domains-containing protein 3 (Homo sapiens) (UniProt Q96P20); assay: Inhibition of NLRP3 inflammasome activation in LPS/nigericin-treated human THP-1 cells assessed as blockade of […] caspase 1 p20 in LPS stimulation followed by pretreatment for 40 min before induced with nigericin for 40 min measured by western blot analysis; type: cell-based; details: time 80.0 min
Summary of the method: (§1)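 PMA-differentiated THP-1 cells were primed with LPS, exposed to graded compound doses for 40 min, then given nigericin for 40 min. Supernatants were immunoblotted for IL-1β and caspase-1. Cell extracts were immunoblotted for NLRP3, pro-IL-1β and pro-caspase-1.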

[2] = Clearance in Sprague-Dawley rat at 10 mg/kg, iv measured up to 24 hrs by LC-MS/MS analysis; type: ADME, organism-based; details: in vivo
Summary of the method: (§2)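 Single doses given intravenously (10 mg/kg) or orally (10, 30, 90 mg/kg); plasma levels quantified by LC/MS/MS at multiple time points. Parameters reported as mean values: AUC0–t, CL, Cmax, T1/2, Tmax, and %F based on AUC.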

[3] = target: NLR family CARD domain-containing protein 4 (Homo sapiens) (UniProt Q9NPP4); assay: Inhibition of NLRC4 inflammasome activation in LPS-induced human THP-1 cells at 1 uM for 40 mins followed by flagellin stimulation for 6 h by ELISA; type: cell-based; details: time 400.0 min
THP-1 [4] = assay: Antiinflammatory activity in human THP-1 cells assessed as blockade of caspase 1 p20 in LPS stimulation followed by pretreatment for 40 min before induced with nigericin for 40 min measured by western blot analysis; type: functional, cell-based; details: time 80.0 min; summary of the method: as §1
[5] = AUC (0 to t) in Sprague-Dawley rat at 10 mg/kg, iv measured up to 24 hrs by LC-MS/MS analysis; type: ADME, organism-based; parameters: route intravenous, dose 10 mg/kg, time <=24; details: in vivo; summary of the method: as §2
[6] = Oral bioavailability in Sprague-Dawley rat at 10 mg/kg measured up to 24 hrs by LC-MS/MS analysis; type: ADME, organism-based; details: in vivo; summary of the method: as §2
THP-1 [7] = assay: Effect on IL-1beta expression in LPS-stimulated human THP-1 cells preincubated for 40 mins followed by LPS addition and measured after 3 hrs by Western blot analysis; type: functional, cell-based; details: time 220.0 min
Summary of the method: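 THP-1 cells were given compound for 40 min, then primed with LPS for 3 h. Medium supernatant was analysed for TNF-α. Cell extracts were immunoblotted for pro-IL-1β and NLRP3.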

Spleen = assay: Downregulation of IL-1beta level in spleen of LPS treated C57BL/6J mouse at 10 mg/kg, iv measured after 6 hrs by ELISA
[8] = target: NLR family CARD domain-containing protein 4 (Homo sapiens) (UniProt Q9NPP4); assay: Inhibition of NLRC4 inflammasome activation in LPS-induced human THP-1 cells at 3 to 5uM for 40 mins followed by flagellin stimulation for 6 h by ELISA; type: cell-based
THP-1 [9] = assay: Antiinflammatory activity in human THP-1 cells assessed as inhibition of LPS/nigericin-induced IL-1beta secretion in LPS stimulation followed by pretreatment for 40 min before induced with nigericin for 40 min measured by western blot analysis; type: functional, cell-based; details: time 80.0 min; summary of the method: as §1
[10] = target: NACHT, LRR and PYD domains-containing protein 3 (Homo sapiens) (UniProt Q96P20); assay: Inhibition of NLRP3 in human THP-1cells assessed as increase in thermal stability at 100 uM by cellular thermal shift assay
[11] = Cmax in Sprague-Dawley rat at 30 mg/kg, po measured up to 24 hrs by LC-MS/MS analysis; type: ADME, organism-based; parameters: route oral, dose 30 mg/kg, time <=24; details: in vivo; summary of the method: as §2
[12] = target: T1, Interferon-inducible protein AIM2 (Homo sapiens) (UniProt O14862); assay: Inhibition of AIM2 inflammasome activation in LPS-induced human THP-1 cells at 1 uM for 40 mins followed by […] stimulation for 6 h by ELISA; type: cell-based; details: time 400.0 min
T1 sequence (whole entry): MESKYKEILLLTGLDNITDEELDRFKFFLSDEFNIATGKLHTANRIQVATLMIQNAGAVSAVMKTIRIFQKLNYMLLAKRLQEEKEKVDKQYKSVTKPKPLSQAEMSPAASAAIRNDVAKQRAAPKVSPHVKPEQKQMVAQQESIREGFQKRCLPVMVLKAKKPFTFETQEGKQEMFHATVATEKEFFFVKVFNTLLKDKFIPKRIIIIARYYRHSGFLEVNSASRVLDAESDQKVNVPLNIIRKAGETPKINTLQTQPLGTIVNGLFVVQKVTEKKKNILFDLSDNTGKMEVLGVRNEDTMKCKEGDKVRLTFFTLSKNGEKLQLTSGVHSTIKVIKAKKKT

[13] = target: T1, Interferon-inducible protein AIM2 (Homo sapiens); assay: Inhibition of AIM2 inflammasome activation in LPS-induced human THP-1 cells at 3 to 5uM for 40 mins followed by […] stimulation for 6 h by ELISA; type: cell-based
[14] = Oral bioavailability in Sprague-Dawley rat at 90 mg/kg measured up to 24 hrs by LC-MS/MS analysis; type: ADME, organism-based; details: in vivo; summary of the method: as §2

Sequence of NACHT, LRR and PYD domains-containing protein 3 (Homo sapiens) (Q96P20 whole entry, the tested form may be a part): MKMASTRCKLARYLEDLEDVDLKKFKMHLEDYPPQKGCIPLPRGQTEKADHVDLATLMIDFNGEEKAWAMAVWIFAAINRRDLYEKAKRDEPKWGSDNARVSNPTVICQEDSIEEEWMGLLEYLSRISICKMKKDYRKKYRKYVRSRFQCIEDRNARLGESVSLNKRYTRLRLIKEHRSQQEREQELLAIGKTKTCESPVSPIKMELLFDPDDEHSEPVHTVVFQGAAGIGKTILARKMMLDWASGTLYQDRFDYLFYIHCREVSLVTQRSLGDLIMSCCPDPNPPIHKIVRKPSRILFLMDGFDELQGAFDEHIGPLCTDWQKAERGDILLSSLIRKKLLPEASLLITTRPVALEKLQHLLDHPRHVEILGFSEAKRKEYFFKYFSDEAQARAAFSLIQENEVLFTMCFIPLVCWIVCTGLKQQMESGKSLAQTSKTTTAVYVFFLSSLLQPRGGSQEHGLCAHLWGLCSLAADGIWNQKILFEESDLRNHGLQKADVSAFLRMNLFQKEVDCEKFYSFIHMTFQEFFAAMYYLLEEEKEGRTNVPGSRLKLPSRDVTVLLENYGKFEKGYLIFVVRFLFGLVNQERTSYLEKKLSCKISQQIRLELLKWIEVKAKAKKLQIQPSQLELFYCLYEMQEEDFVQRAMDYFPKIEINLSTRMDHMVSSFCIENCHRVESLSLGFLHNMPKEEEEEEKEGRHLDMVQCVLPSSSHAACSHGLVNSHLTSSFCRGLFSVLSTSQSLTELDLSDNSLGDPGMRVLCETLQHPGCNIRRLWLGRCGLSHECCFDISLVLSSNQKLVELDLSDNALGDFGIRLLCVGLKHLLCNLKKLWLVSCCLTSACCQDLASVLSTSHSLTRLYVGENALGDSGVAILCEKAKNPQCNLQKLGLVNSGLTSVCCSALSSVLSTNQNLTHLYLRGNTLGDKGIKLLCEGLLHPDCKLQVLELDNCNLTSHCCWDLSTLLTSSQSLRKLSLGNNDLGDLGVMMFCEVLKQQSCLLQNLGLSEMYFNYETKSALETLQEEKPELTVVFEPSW
Sequence of NLR family CARD domain-containing protein 4 (Homo sapiens) (Q9NPP4 whole entry, the tested form may be a part): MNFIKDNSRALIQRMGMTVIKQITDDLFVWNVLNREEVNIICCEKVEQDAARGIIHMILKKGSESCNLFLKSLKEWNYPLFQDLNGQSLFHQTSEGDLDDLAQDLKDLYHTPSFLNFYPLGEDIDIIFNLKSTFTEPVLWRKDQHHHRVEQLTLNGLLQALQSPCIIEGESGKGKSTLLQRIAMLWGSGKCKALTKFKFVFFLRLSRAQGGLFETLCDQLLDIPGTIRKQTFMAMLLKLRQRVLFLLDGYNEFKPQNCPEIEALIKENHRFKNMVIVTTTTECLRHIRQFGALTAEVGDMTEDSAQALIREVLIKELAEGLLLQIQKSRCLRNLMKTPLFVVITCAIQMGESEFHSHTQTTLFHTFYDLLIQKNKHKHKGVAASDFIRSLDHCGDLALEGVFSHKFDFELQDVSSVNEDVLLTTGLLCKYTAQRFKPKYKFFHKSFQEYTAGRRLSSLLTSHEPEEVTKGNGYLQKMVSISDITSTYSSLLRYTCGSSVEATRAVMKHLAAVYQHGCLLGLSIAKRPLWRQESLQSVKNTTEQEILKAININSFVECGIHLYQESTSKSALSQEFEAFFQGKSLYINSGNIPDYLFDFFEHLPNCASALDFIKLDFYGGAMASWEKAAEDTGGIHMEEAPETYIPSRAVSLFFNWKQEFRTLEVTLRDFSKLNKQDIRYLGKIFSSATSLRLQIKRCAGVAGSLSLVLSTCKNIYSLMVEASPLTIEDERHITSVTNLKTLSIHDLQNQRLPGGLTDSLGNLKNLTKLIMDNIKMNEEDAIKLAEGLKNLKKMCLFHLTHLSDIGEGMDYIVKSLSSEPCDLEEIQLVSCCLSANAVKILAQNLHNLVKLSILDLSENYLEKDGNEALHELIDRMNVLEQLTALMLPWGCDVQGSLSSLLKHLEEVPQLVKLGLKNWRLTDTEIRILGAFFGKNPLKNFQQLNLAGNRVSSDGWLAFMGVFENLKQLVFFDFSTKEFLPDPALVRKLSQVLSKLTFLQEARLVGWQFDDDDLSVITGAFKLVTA

With `COc1cc(/C=C/C(=O)c2ccc(F)cc2)c(OC)cc1Br` the inhibition [1] was “inactive”, the CL [2] was 2229.2 mL/min/kg and the inhibition [3] was “inactive”. For the same compound, the Activity (THP-1 [4]) was “Dose-Dependent Effect”, the AUC(0-t) at 24 h [5] was 106 ng·h/mL and the bioavailability [6] was 13.8%. The Activity (THP-1 [7]) was “inactive”, the Activity (Spleen) was “Active” and the inhibition [8] was “Dose-Dependent Effect”. For the same compound, the Activity (THP-1 [9]) was “Dose-Dependent Effect”, the inhibition [10] was “Active” and the Cmax [11] was 16.4 ng/mL. For the same compound, the inhibition [12] was “inactive”, the inhibition [13] was “Dose-Dependent Effect” and the bioavailability [14] was 2.47%.
